In ChEMBL document CHEMBL3822365, “Probing the Anticancer Action of Oridonin with Fluorescent Analogues: Visualizing Subcellular Localization to Mitochondria” (J Med Chem, 2016):
pIC50: −log10 of the molar value. The source made the active and inactive calls. The calls are words filed in the database; no cut-off is given here.

Tests used:
[1] = Cytotoxicity against human Bel7402 cells assessed as growth inhibition at 100 uM after 72 hrs by MTT assay; format: functional; settings: Bel-7402, 72 h, read-out: GI
Method in brief: (§1)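 Bel-7402 cells exposed to compound for 72 h, then MTT read-out of percent growth inhibition at the single stated concentration. Values are the mean of three independent experiments.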

[2] = Cytotoxicity against human Bel7402 cells assessed as growth inhibition at 10 uM after 72 hrs by MTT assay; format: functional; settings: Bel-7402, 72 h, read-out: GI; method in brief: as §1
[3] = Cytotoxicity against human Bel7402 cells assessed as growth inhibition at 1 uM after 72 hrs by MTT assay; format: functional; settings: Bel-7402, 72 h, read-out: GI; method in brief: as §1
[4] = test system: HepG2; experiment: Cytotoxicity against human HepG2 cells assessed as inhibition of cell proliferation after 72 hrs by MTT assay; format: functional, cell-based; settings: HepG2, 72 h
Method in brief: (§2)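 Log-phase cells seeded at 5 × 10^4 cells/mL and exposed to compound for 72 h at 37 °C, 5% CO2. MTT (5 mg/mL) added for a further 4 h, formazan dissolved in DMSO, OD read at 490 nm. Negative reference 0.1% DMSO, positive reference paclitaxel. IC50 given as mean ± SD, n = 3.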

[5] = test system: A549; experiment: Cytotoxicity against human A549 cells assessed as inhibition of cell proliferation after 72 hrs by MTT assay; format: functional, cell-based; settings: A549, 72 h; method in brief: as §2
[6] = test system: HeLa; experiment: Cytotoxicity against human HeLa cells assessed as inhibition of cell proliferation after 72 hrs by MTT assay; format: functional, cell-based; method in brief: as §2
[7] = test system: HepG2; experiment: Drug uptake in human HepG2 cells at 20 uM after 1 hr by inverted confocal microscopy; format: ADME, cell-based; settings: hepg2, 1 h
Method in brief: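 HepG2 cells incubated with probe for 1 h, then intracellular fluorescence imaged by fluorescence microscopy.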

[8] = test system: A549; experiment: Dissipation of mitochondrial membrane potential in human A549 cells at 20 uM after 1 to 48 hrs by […]; format: functional, cell-based
[9] = test system: K562; experiment: Antiproliferative activity against human K562 cells; format: functional, cell-based
[10] = test system: HepG2; experiment: Drug uptake in human HepG2 cells at 5 uM after 1 hr by inverted confocal microscopy; format: ADME, cell-based; settings: hepg2, 1 h
Method in brief: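 HepG2 cells were incubated with probe at 5 μM for 1 h and then examined by fluorescence microscopy for intracellular staining.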

[11] = test system: HepG2; experiment: Drug uptake in human HepG2 cells at 1 uM after 12 hrs by inverted confocal microscopy; format: ADME, cell-based; settings: hepg2, 12 h
Method in brief: (§3)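 Live A549 or HepG2 cells were given 1 μM probe for 12 h and washed with media. Confocal imaging used ex 405/em 460 nm at 40× on an inverted microscope. Each experiment was repeated three times.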

[12] = Drug uptake in human A549 cell cytoplasm at 1 uM after 12 hrs by inverted confocal microscopy; format: ADME, cell-based; settings: a549, 12 h; method in brief: as §3

Structure (SMILES)	inhibition of growth at 100 µM [1]	inhibition of growth at 10 µM [2]	inhibition of growth at 1 µM [3]	pIC50 [4]	pIC50 [5]	pIC50 [6]	Drug uptake [7]	Activity [8]	pIC50 [9]	Drug uptake [10]	Drug uptake [11]	Drug uptake [12]
C=C1C(=O)[C@]23[C@H](OC(=O)CCCCCCC)[C@H]1CC[C@H]2[C@@]12CO[C@@]3(O)[C@@H](O)[C@@H]1C(C)(C)CC[C@@H]2O	94.7%	92.7%	57.5%	–	–	–	–	–	–	–	–	–
CCN(CC)c1ccc2cc(C(=O)OCCCCOC(=O)CCCC(=O)O[C@@H]3[C@H]4CC[C@H]5[C@@]67CO[C@@](O)([C@@H](O)[C@@H]6C(C)(C)CC[C@@H]7O)[C@@]35C(=O)[C@@H]4C)c(=O)oc2c1	37.2%	3.7%	1.8%	3.84	4.11	4.10	Not Active	inactive	–	–	–	–
C=C1C(=O)[C@]23[C@H](OC(=O)CCCC(=O)OCCOCCOC(=O)c4cc5ccc(N(CC)CC)cc5oc4=O)[C@H]1CC[C@H]2[C@@]12CO[C@@]3(O)[C@@H](O)[C@@H]1C(C)(C)CC[C@@H]2O	94.6%	70.1%	1.4%	–	–	–	–	–	–	–	–	–
C=C1C(=O)[C@]23[C@H](OC(=O)CCC(=O)OCCOC(=O)c4cc5ccc(N(CC)CC)cc5oc4=O)[C@H]1CC[C@H]2[C@@]12CO[C@@]3(O)[C@@H](O)[C@@H]1C(C)(C)CC[C@@H]2O	94.4%	72.4%	11.5%	–	–	–	–	–	–	–	–	–
C=C1C(=O)[C@]23[C@H](OC(=O)CCCC(=O)OCCCOC(=O)c4cc5ccc(N(CC)CC)cc5oc4=O)[C@H]1CC[C@H]2[C@@]12CO[C@@]3(O)[C@@H](O)[C@@H]1C(C)(C)CC[C@@H]2O	94.6%	89.9%	2.7%	–	–	–	–	–	–	–	–	–
C=C1C(=O)[C@]23C[C@H]1CC[C@H]2[C@]1(COC3=O)[C@@H](OC(C)=O)CCC(C)(C)[C@H]1CO	–	–	–	–	–	–	–	–	5.45	–	–	–
C=C1C(=O)[C@]23[C@H](OC(=O)CCC(=O)OCCOC(=O)Cc4cc(=O)oc5cc(N(C)C)ccc45)[C@H]1CC[C@H]2[C@@]12CO[C@@]3(O)[C@@H](O)[C@@H]1C(C)(C)CC[C@@H]2O	93.3%	46.4%	1.1%	5.06	4.95	5.34	–	–	–	Active	Active	Active
